B1: tRNA (parent)
chain: GUUCCGUUGGCGUAAUGGUAACGCGUCUCCCUCCUAAGGAGAAGACUGCGGGUUCGAGUCCCGUACGGAACG

Variants at the floor of the assay were thinned out.

The variants in the data set derive from B1. Nature of the data set: yeast fitness relative to wild type (ratio to wild type); higher = fitter; tRNA-Arg(CCU), competitive growth, 37 C, YPD. An outline of the steps:
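For this measurement, the tRNA-Arg(CCU) gene was varied by chemical synthesis at a 3% per-site mutation rate across 69 sites, and each variant was placed at the native genomic locus in Saccharomyces cerevisiae. The pooled strains went through a 24-hour competition in YPD at 37°C in six parallel replicates, with amplicons from start and end populations read by 100-nucleotide paired-end sequencing. Darwinian fitness relative to wild type followed from the change in each genotype's frequency. Genotypes needed ≥ 100 starting reads, and estimates < 0.5 were set to 0.5.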
Take G6A G18C A37C: the yeast fitness is at most 0.5.
In the case of C24A A43G A65C it was at most 0.5; in that of A43C C66G, 0.603; in that of G17C G52C, at most 0.5.
In the case of C30U U59C it was 0.824; in that of C4U C24U A36C C49U, at most 0.5; in that of C5G A21G U32C C62U A65U G68A, at most 0.5.
Turning to G9C C66A, the yeast fitness is at most 0.5.
Turning to U8C C30G C31G A65C, the yeast fitness worked out at 0.527.
Turning to U26A A37G G48A C49G, the yeast fitness was at most 0.5.
For the variant C33G A43C, the yeast fitness is 0.666.
With U2C C11A C31U C33U A42C the figure was 0.527.
For the variant G6A C24U C55G A70U, the yeast fitness is 0.624.
In the case of G6A G18A C30U C55G it was at most 0.5; in that of A14G C24U U26G, at most 0.5.
As to C29U A37U G67A, the yeast fitness was found to be 0.643.
As for C24A C46A A70C, the yeast fitness amounted to 0.851.
Turning to C31U A36U A43C C55G, the yeast fitness is at most 0.5.
For the variant C31G A57C, the yeast fitness was found to be 0.617.
In the case of C27U A43C C60A it was at most 0.5; in that of U7G U32G, 0.569.
In the case of U19C G67U A69G it was 0.751; in that of U2C G18A C24U A42G G68A, at most 0.5.
On to G6C G41C, for which the yeast fitness turned out to be 0.671.
In the case of C46U U47C it was 0.911; in that of C4U G9C C61G, at most 0.5.
Regarding C34G G38C A69U, the yeast fitness was 0.5.
With A20G A70C the figure was 0.994.
As to C4A C33A C60A G63A U64C, the yeast fitness was at most 0.5.
For G9A G23C U64A, the yeast fitness was at most 0.5.
Take U16A C66A: the yeast fitness came to 0.653.
In the case of U3C A65U it was 0.997; in that of C22G C30U C34U A43G, at most 0.5.
G10C G67U: the yeast fitness stood at 0.689.
With U8A C24A U28C G68U the figure was 0.531; with C30U G38A A69U, 0.781; with G18C C24A U32C, 0.55.
Take C4U U8C C11A G12A U28C G44C: the yeast fitness is at most 0.5.
As for G6C C11G A15C G25C C27G C30G G38C, the yeast fitness was 0.61.
For G58C G67U, the yeast fitness stood at 0.832.
With U47C C55A, the yeast fitness worked out at 0.699.
In the case of C4A C30U U59A it was at most 0.5.
Consider U3A G18A C22U U64C, for which the yeast fitness is at most 0.5.
In the case of C5G A43G G56A C61G C62A it was at most 0.5; in that of C5G G41C U47G, at most 0.5; in that of A15U U16C A65G, at most 0.5.
Take C5U G48A G50A C55U A65C: the yeast fitness was at most 0.5.
As to C4A G9C C11G, the yeast fitness was at most 0.5.
C22U C61G: the yeast fitness was determined as 0.586.
In the case of C29G G50C C55U it was at most 0.5.
In the case of G6A C27U C30U it was 0.596; in that of G17A G58A C61U, 0.59.
With G25C C61G G67C the figure was 0.527.
On to A20C A21C C30G G39C A42G, for which the yeast fitness was 0.631.
In the case of A20G G50C it was 0.636; in that of C22U C34U A36U U53C, at most 0.5.
With U3C C4U C55U the figure was 0.699; with C5U A20U G67A, 0.882.
With C4U A15C A43U the figure was at most 0.5.
In the case of A20G C33G C49A U54G A65G, the yeast fitness is at most 0.5.
Turning to C27U A70U, the yeast fitness stood at 0.988.
As for A20G G23A C33G, the yeast fitness was 0.629.
In the case of C4U U7A U8A it was at most 0.5.
In the case of U2A C11G U47A it was at most 0.5.
Regarding C27U U32C A70C, the yeast fitness stood at 0.68.
With A21G U28C the figure was 0.991; with A14G G44A G67C, at most 0.5; with C33U G39A A57G, at most 0.5.
Consider A14G A20U, for which the yeast fitness was determined as 0.942.
In the case of C24U C49U U64A it was at most 0.5.
Take U2G A14G C22U C24G A69C: the yeast fitness was at most 0.5.
In the case of G9C C24U C30G it was at most 0.5; in that of U16G A42U C62A A70C, at most 0.5.
Turning to C5G G68C, the yeast fitness was found to be 0.826.
In the case of G23C C30U C46U it was at most 0.5.
In the case of A14C C62U A69C it was at most 0.5.
With U7C A14G C22G the figure was at most 0.5; with A21U C30U G39C A43G C46G U54A C62G, at most 0.5; with A20U C31A, 0.803.
A20G C34G C62U: the yeast fitness was at most 0.5.
As for C4G A20U C66U, the yeast fitness is at most 0.5.
In the case of C46G U54C C60A C62A it was at most 0.5; in that of C31U C34A A45U C61U, at most 0.5.
With A15G A45U C49U C60G the figure was at most 0.5.
For the variant G9A A40G C66U, the yeast fitness was at most 0.5.
Consider C4U C30A A57G, for which the yeast fitness turned out to be 0.806.
In the case of C29U G38A G48C C66U it was at most 0.5.
With U8C G10C A21U G23C G56A C61A A65G the figure was at most 0.5; with G9A A21U U28C G44A C55G, at most 0.5.
In the case of A14C C62A it was 0.65.
Take C5A G18A C30U G48C: the yeast fitness is at most 0.5.
For the variant U7A A14U G68A, the yeast fitness is at most 0.5.
On to C27A G38C A40U U53A, for which the yeast fitness was at most 0.5.
On to C5U G10A A40C G50A, for which the yeast fitness is at most 0.5.
Consider U3G U7A G9A U28C A40U, for which the yeast fitness is at most 0.5.
In the case of G25C C30G it was 0.582.
With A14C G25C A45G G48A, the yeast fitness came out at 0.534.
As to C22G C27G C29G C34A A43U U54C A65U, the yeast fitness was at most 0.5.
In the case of C5G U8C C30U U54A it was at most 0.5; in that of A21G G63A, 0.863.
In the case of A42G C66G G67C it was at most 0.5; in that of C4A A65C, 0.658.
For the variant G67U A69C, the yeast fitness was 0.795.
In the case of A21U A36G A43U U64A it was at most 0.5.
In the case of C11U C24G C33A A40C A65U, the yeast fitness was 0.641.
Take C11U C46A A65U: the yeast fitness was 0.682.
In the case of A14C C49G G63C it was 0.592; in that of C4U A20C C55G, at most 0.5.
In the case of A14C C22U G41A C61U C66U, the yeast fitness was at most 0.5.
In the case of C4G U7G A21C it was at most 0.5.
Regarding A14G A15C G17A A69C A70G, the yeast fitness was found to be 0.562.
In the case of C11U U26A C34G it was 0.607; in that of U3C G48C G67C, at most 0.5.
G6C G17A A36G C60U G63C: the yeast fitness was at most 0.5.
In the case of U16G U28A G52C U54A C66U it was at most 0.5; in that of A20U G67U, 0.681; in that of U19C G52C, 0.562.
Take C4U A14U A43U G68A: the yeast fitness is at most 0.5.
In the case of C4G A45U A70C it was 0.808.
Take U8C A15U C33G C62G: the yeast fitness is at most 0.5.
With A42U G56A C62A the figure was 0.586; with C11U C31U A37U A70U, at most 0.5; with C27G C33G G39A C46U C61U A69U, 0.585.
In the case of C31U C62G it was 0.949; in that of A14U A43U A45G, 0.634; in that of U3A A37U A42G, at most 0.5.
Turning to C27U C34U G44A, the yeast fitness is at most 0.5.
For A37G C55A G58C G68C, the yeast fitness was at most 0.5.
For the variant C27U C30U, the yeast fitness came to 0.825.
On to A40U G48C C49U, for which the yeast fitness was determined as 0.586.
Consider C11A U16C U32G C49G C62U, for which the yeast fitness is at most 0.5.
With C4G C22A U35A, the yeast fitness is at most 0.5.
In the case of G9C A14G A43C, the yeast fitness was at most 0.5.
In the case of U8C G68U A69C it was at most 0.5; in that of C5U A40C A42G G68A, at most 0.5.
As to A43C A45G G67A, the yeast fitness stood at 0.659.
In the case of C29G C46G G48C C62U it was at most 0.5; in that of C5A A20U A70G, at most 0.5; in that of C5U G6C G39A A45U C46G A57C, at most 0.5.
In the case of G10C C29U C46A A69U it was 0.59; in that of C60U C62U, 0.659.
With G9A U16C U32G G48C G58C the figure was at most 0.5; with C22G U32C G38C C60U, at most 0.5; with A20C A37G, 0.704.
With U8G C29G G38C G44A, the yeast fitness was 0.803.
With G17A C30G A45G the figure was 0.584.
In the case of U7C C46G G50A C62G U64C it was 0.695.
With U2C U8G A14G U32G U35A the figure was at most 0.5.
C33A C60G A70G: the yeast fitness is at most 0.5.
In the case of G10C C34G C49U, the yeast fitness is at most 0.5.
In the case of U2G A36U C62G G63A it was at most 0.5; in that of G10C C31U U35G, at most 0.5.
In the case of A15G U26C U32A C34U G38C G51A A57C C66U it was at most 0.5; in that of C49G A57U C61G, 0.516.
Take A42G A43G A45U: the yeast fitness worked out at 0.722.
On to G17C C55U G67A G68C, for which the yeast fitness was at most 0.5.
With C11U A15G C29G G48A C62U C66U the figure was 0.535; with A14G C31A U47C A70U, at most 0.5.
Turning to G41A U47C C61G C62U, the yeast fitness was at most 0.5.
On to G12A A20C C62G, for which the yeast fitness is at most 0.5.
With G6A A40U A43C, the yeast fitness was determined as 0.766.
In the case of U28C U47C A70G it was 0.743; in that of U3A C24U A40U G48A, at most 0.5.
As for C11U A20G U47G G58A, the yeast fitness is at most 0.5.
For G38C G56A G58A, the yeast fitness is 0.609.
For the variant A15C G17A A65G, the yeast fitness stood at 0.576.
In the case of C24G C29G it was at most 0.5.

The values above are taken from the RNAGym collection of RNA variant scans (doi:10.1126/science.aae0568).
